High-throughput results (PubChem)
NTR1 ag: agonists of human neurotensin receptor NTR1 | NTR1-U2OS beta-arrestin-GFP spot imaging, agonist mode | activation, % at 20 µM | AID 493036 | 330,000 compounds, 0.17% hits;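 active means activation at or above 40% of the spot to cytoplasm intensity ratio, with at least 20 cells analyzed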
Target sequence (P30989 whole entry, looked up): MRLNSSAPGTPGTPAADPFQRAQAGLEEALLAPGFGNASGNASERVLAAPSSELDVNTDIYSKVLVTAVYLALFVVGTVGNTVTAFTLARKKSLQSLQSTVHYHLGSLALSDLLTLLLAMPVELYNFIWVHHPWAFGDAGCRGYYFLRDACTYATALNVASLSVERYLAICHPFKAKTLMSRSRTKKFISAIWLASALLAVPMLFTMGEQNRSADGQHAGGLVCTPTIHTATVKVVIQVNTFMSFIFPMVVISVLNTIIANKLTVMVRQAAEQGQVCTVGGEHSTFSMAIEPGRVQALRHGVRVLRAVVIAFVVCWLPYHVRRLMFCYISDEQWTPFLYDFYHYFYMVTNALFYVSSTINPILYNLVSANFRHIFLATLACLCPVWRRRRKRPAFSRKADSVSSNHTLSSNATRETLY
PG9 binder: binds the HIV-1 gp120 antibody PG9. TR-FRET gp120-PG9 antibody binding. inhibition, % at 6.7 µM. 360,000 compounds, 0.43% hits. AID 624416; in the data active means inhibition above about 8.5%
MC4R antagonist: blocks human MC4R cAMP signaling | MC4R-expressing cells, MTII-stimulated cAMP, LANCE TR-FRET | inhibition, % at 6.5 µM | P32245 | 360,000 compounds, 0.48% hits | AID 540295;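 active means inhibition above its plate's cutoff, the mean of tested wells on that plate plus 3 SD, cut at about 29% in these data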
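System – human MC4R-expressing U2OS cells · Also added – Melanotan II · Dosing – one concentration, 6.5 µM nominal · Timing – 30-min compound, 1-h challenge, 1-h detection, room temperature · Measured by – Eu-cAMP/anti-cAMP TR-FRET, emission 671 nm · Replicates – singlicate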
NR1D1 modulator: modulates human Rev-erb alpha binding to DNA | Rev-erbα–FITC-DNA binding, fluorescence polarization, 90 min | P20393 | activity, % at 10 µM | 370,000 compounds, 0.79% hits;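 active means activity above about 14%, limit read from the data; passing the limit was not always enough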
MC4R ag barr: human MC4R agonism via beta-arrestin. P32245. U2OS MC4R beta-arrestin complementation, luminescence; percent of melanotan II response, DMSO zero. activation, % at 8.9 µM. 360,000 compounds, 0.98% hits. AID 540308;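 active means activation above a per-plate cutoff, the mean activation of sample wells on that plate plus 3 SD, cut at about 8% in these data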
PG9 binder conf: confirmation of small molecules binding HIV-1 gp120 antibody PG9 | shares compounds with PG9 binder | TR-FRET PG9 antibody binding, biochemical | inhibition, % at 6.7 µM | 1,500 compounds, 90% hits | AID 651571; in the data active means inhibition above about 9%
PGV04 counter: PGV04 control antibody binding, counter-screen; shares compounds with PG9 binder; 1,500 compounds, 95% hits; inhibition, % at 6.7 µM; TR-FRET PGV04 antibody-gp120 binding, biochemical; in the data active means inhibition above about 9.5%
PG9 binder DR: small molecules binding HIV-1 gp120 antibody PG9; shares compounds with PG9 binder; TR-FRET PG9 antibody-gp120 binding inhibition; AID 651848; IC50, µM; 95 tested, under 10 active; in the data active means IC50 below about 10 µM
PGV04 binding DR: PGV04 binding, dose response counter-screen | shares compounds with PG9 binder | TR-FRET binding to control antibody PGV04 | IC50, µM | 95 compounds, 20% hits
PG126 binding DR: PG126 binding, dose response counter-screen. shares compounds with PG9 binder. TR-FRET binding to antibody PG126, counterscreen. IC50, µM. 95 compounds, 20% hits
Hits are given with their value; . = inactive; / = not tested or not shown. A selection: hits, their analogues and other compounds. The true share with any hit is near 2.5%. Unless noted, no stated cut-off is given here; in the data, active means IC50 below about 9 µM; inactive means the rest.

SMILES	NTR1 ag	PG9 binder	MC4R antagonist	NR1D1 modulator	MC4R ag barr	PG9 binder conf	PGV04 counter	others
Cc1[nH]c2ccccc2c1CC(=O)Nc1ccc(Nc2cccnc2)c(-c2ccc(OC(F)(F)F)cc2)c1	/	.	/	.	/	/	/
CCC1=NN2C(=N)/C(=C\c3cccn3-c3c(C)cccc3C)C(=O)N=C2S1	.	.	.	.	.	/	/
Cc1ccc(NC(CC(=O)c2ccccc2)c2ccc(F)cc2)cc1 (stereo not drawn)	.	.	.	.	.	/	/
CCC[C@@H](/C=C/C(=O)OC(C)(C)C)Sc1ccc(N)cc1	/	/	/	.	/	/	/
CCCCOCC1CN(CCCC)S(=O)(=O)c2c(cccc2N2CCCCC2)O1 (stereo not drawn)	/	.	/	.	/	/	/
CN(Cc1c(O)ccc2c1oc(=O)c1ccccc12)C1CCCCC1	.	9.9	.	.	.	11.7	16.7
COC(=O)[C@]12C[C@H](CC(=O)NCc3ccc(OC)c(OC)c3)C(=O)N(Cc3ccc4c(c3)OCO4)C1=C[C@H](C(C)C)O[C@@H]2C1CC1	/	/	/	.	/	/	/
O=C(CSc1nnc(-c2ccc(Br)cc2)n1C1CCCCC1)N1CCCC1	.	9.3	.	.	.	8.7	10
Cc1ccc(O)c(C2=Nc3ccccc3N=C(c3ccco3)C2)c1	.	59.0	.	.	.	55.0	69.0
CCOc1ccc(-n2c(SC/C=C/c3ccccc3)nnc2-c2cccs2)cc1	/	/	/	.	/	/	/
O=C1C2C3c4ccccc4C(c4ccccc43)C2C(=O)N1c1cccc2cccnc12 (stereo not drawn)	.	10	.	.	.	.	.
Cc1ccc(NC(=O)CSc2nc3sc(C)cc3c(=O)n2C)cc1	.	16.7	.	.	.	15.8	25.9
Cc1nc2c(c(=O)c3ccccc3n2C)c(=O)n1-c1ccc(F)cc1	.	.	.	.	.	/	/
COc1ccc(-c2cnc3c(NC=O)cc(-c4ccc(F)cc4)cn23)cc1OC	/	.	.	.	.	/	/
COC(=O)c1cc2oc(C)cc2n1CC(=O)Nc1cc(C)cc(C)c1	.	9.2	.	.	.	16	26
COC(=O)c1cc(Br)c(=O)n(-c2ccc(OC)cc2)c1	.	9.9	.	.	.	16.8	21.9
O=C(COC(=O)c1ccccc1O)NNC(=O)c1ccc(Br)cc1	.	9.5	.	.	.	13.9	25.2
O=C(NCCC1=CCCCC1)c1coc(=O)c(Br)c1	.	45.9	.	.	.	57.3	64.1
O=C(Nc1ccc(F)cc1)c1ccc(COc2ccccc2)cc1	.	9.6	.	.	.	46	56
CCOC(=O)C1CCCN(C(=O)c2ccc3oc(Cc4ccccc4)nc3c2)C1 (stereo not drawn)	.	12	.	.	.	.	.
CC(C)C(C)NC(=O)CSc1nnc(-c2c[nH]c3ccccc23)o1 (stereo not drawn)	.	.	.	.	.	/	/
COC(=O)c1cc(Br)c(=O)n(-c2cccc(F)c2)c1	.	11.4	.	.	.	19.2	23.3
CCCN(CCC)CC(O)Cn1cc(/C=C/C(=O)c2ccccc2)c2ccccc21 (stereo not drawn)	/	.	.	.	.	/	/
COC(=O)c1sc(NC(=O)C2CCCCC2C(=O)O)c(C(=O)OC)c1C (stereo not drawn)	.	13	.	.	.	18	23
Cc1nc(SCC(=O)Nc2ccccc2Cl)c2c(C)c(C)sc2n1	.	18.9	.	.	.	12.1	17.2
SMILES	NTR1 ag	PG9 binder	MC4R antagonist	NR1D1 modulator	MC4R ag barr	PG9 binder conf	PGV04 counter	others
O=C(Nc1ccc(F)cc1Cl)c1ccc2c(=O)n3c(nc2c1)CCCCC3	.	29	.	.	.	30	9.7	PG9 binder DR=.;PGV04 binding DR=.;PG126 binding DR=.
Cc1ccc(-c2nnc(OCc3cccnc3)c3ccccc23)cc1	.	.	.	.	.	/	/
COc1ccc(Cc2nnc(SCC(=O)c3ccc4c(c3)NC(=O)CO4)o2)cc1	.	9.3	.	.	.	12.8	29.8
Cc1ccccc1NC(=O)c1nnn(-c2ccc3c(c2)OCCO3)c1N	.	.	.	.	.	/	/
COc1ccc(OC)c2c1sc(=NC(=O)c1cccc(N3C(=O)CCC3=O)c1)n2C	.	51.6	.	.	.	65.2	82.2
O=C(CSc1nc2ccccc2o1)Nc1nc2ccccc2s1	.	.	.	.	.	/	/
Nc1c(C(=O)O)sc2nc(-c3ccccc3)c3c(c12)CCCC3	.	.	.	.	.	/	/
CS(=O)(=O)c1ccc2nc(NC(=O)c3cc4ccccc4o3)sc2c1	.	9.6	.	.	.	24	33
COc1ccc(-c2csc(-n3ncc(C(=O)O)c3C(F)(F)F)n2)cc1	.	16.2	.	.	.	21.8	36.1
CCOC(=O)Cn1c(=NC(=O)CSC(C)=O)sc2cc(OC)ccc21	.	13	.	.	.	18	23
O=C(Oc1c(Br)cc(Br)c2cccnc12)N1CCCCC1	.	9.1	.	.	.	14	18
CCn1c(Cc2ccccc2)nnc1SCC(=O)Nc1nc2ccccc2s1	.	16.5	.	.	.	28.5	40.0
Cc1nn(-c2ccccc2)c2sc(C(=O)N3CCN(C(c4ccccc4)c4ccc(Cl)cc4)CC3)cc12 (stereo not drawn)	/	/	/	.	/	/	/
COc1ccc(O)c(/C=C(\C#N)C(=O)Nc2cccnc2)c1	.	23.5	.	.	.	13.0	15.8
C[C@H]1[C@@H](OC(=O)Nc2ccc(C(F)(F)F)cc2)CC[C@@]23CCCN2C(=O)CCC[C@@H]13	/	/	/	.	/	/	/
CN(C)c1ccc(C(=O)Nc2ccc(S(=O)(=O)Nc3nccs3)cc2)cc1	.	25.8	.	.	.	37.9	47.4
CCOc1ccc(/C(O)=C2\C(=O)C(=O)N(c3ccccn3)C2c2ccccc2F)c(C)c1 (stereo not drawn)	/	9.6	.	.	.	22	32
CCc1cccc(C)c1NC(=O)c1cc(=O)[nH]c2ccc(S(=O)(=O)N3CCOCC3)cc12	.	14.3	.	.	.	18.1	27.7
COc1c(C(O)CC(C)C)ccc2c1C(=O)OCc1cc(C)cc(O)c1O2 (stereo not drawn)	.	.	.	.	.	/	/
CCn1cc([N+](=O)[O-])c(C(=O)N2N=C(c3ccc(Cl)c(Cl)c3)CC2c2ccccc2O)n1 (stereo not drawn)	.	.	.	.	.	/	/
Cc1nc2c(-c3ccccc3)c(C)[nH]n2c(=O)c1Cc1ccccc1	.	.	.	.	.	/	/
Cc1cc(OCC(=O)NCCc2ccc(S(N)(=O)=O)cc2)c2c(C)c(C)c(=O)oc2c1	.	10.4	.	.	.	14.1	25.2
COC(=O)[C@H]1[C@@H](O)[C@@]2(O)c3c(OC)cc(OC)cc3O[C@@]2(c2ccc(OC)cc2)[C@@H]1c1ccc(F)cc1	/	.	/	.	/	/	/
